The values below come from article PMC9066701 (RSC Advances, 2019).

By half-life is commonly meant the time needed for the level to fall by half in the phase considered.

Where two headings read alike, the source gives them in different places.

The subject of data set [1] is HepG-2 cells. The data set is described as follows: Mitochondrial membrane potential by JC-1 staining. In kind it is cell-based, human. The note with it: HepG-2, 30 μM, 48 hours, negative control 5.42.
Data set [2] has as its system MCF-7 human breast carcinoma cell line. The data set is described as follows: MTT cytotoxicity assay, MCF-7. In kind it is cell-based. The note with it: read-out: IC50 MCF-7. Put shortly:
(§1)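 Adherent cells kept in DMEM with 10% FBS at 37 °C, 5% CO2, seeded at 5 × 10^3 cells per well and left overnight. Test compound in DMF diluted in medium (DMF final < 0.4%) for 48 h at 37 °C. MTT (5 mg mL−1) added for 4 h, formazan dissolved in DMSO, A570 read. IC50 from % inhibition versus log concentration; cisplatin run as reference.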
(Formazan colour is commonly taken as a measure of viable cells.)

Data set [3] has as its system NCI-H460 large cell lung cancer cell line. The data set is described as follows: MTT cytotoxicity assay, NCI-H460. The conditions noted are these: read-out: IC50 NCI-H460. The class given is cell-based. A digest of the protocol: as §1
Data set [4] deals with HepG-2 human hepatocellular carcinoma cell line. The data set is described as follows: MTT cytotoxicity assay, HepG-2. In kind it is cell-based. The note with it: read-out: IC50 HepG-2. A digest of the protocol: as §1
The subject of data set [5] is BGC803 human gastric cancer cell line. The data set is described as follows: MTT cytotoxicity assay, BGC803. The class given is cell-based. The note with it: read-out: IC50 BGC803. Put shortly:
as §1

The subject of data set [6] is SGC7901 gastric cancer cell line. The data set is described as follows: MTT cytotoxicity assay, SGC7901. The note with it: read-out: IC50 SGC7901, 48 h drug exposure. The class given is cell-based. Put shortly: as §1
Data set [7] relates to SGC7901/CDDP cisplatin-resistant gastric cancer cell line. The data set is described as follows: MTT cytotoxicity assay, SGC7901/CDDP. In kind it is cell-based. The note with it: read-out: IC50 SGC7901/CDDP, 48 h drug exposure. A digest of the protocol: as §1
The test system of data set [8] is HUVEC human umbilical vein endothelial cell line. The data set is described as follows: MTT cytotoxicity assay, HUVEC. In kind it is cell-based. The conditions noted are these: read-out: IC50 HUVEC, 48 h drug exposure, normal cells. A digest of the protocol:
as §1

Data set [9] deals with HepG-2 cells. The data set is described as follows: Annexin V-FITC/PI apoptosis assay by flow cytometry. In kind it is cell-based, human. The conditions noted are these: HepG-2, 50 μM, 24 hours.
For data set [10] the following is noted: reported for kiteplatin; same experimental conditions; cited from earlier work.
The conditions of data set [11]: PBS, 37 °C, pH 7.0; cited from earlier work.

Consider `N#CC(C#N)=NNc1cccc(Cl)c1` [CCCP, carbonylcyanide-m-chlorophenylhydrazone], for which the “Red-green fluorescence ratio (FL2/FL1)” value in the data set with HepG-2 cells [1] is 0.04.

Take `N.N.O=C([O-])C1(C(=O)[O-])CCC1.[Pt+2]` [Carboplatin, carboplatin]: the IC50 in data set [2] (MTT assay, 48 h drug exposure) stood at 179 ± 10.6 µM; in data set [3] (MTT assay, 48 h drug exposure), 52.9 ± 4.98 µM; in data set [4] (MTT assay, 48 h drug exposure), 42.3 ± 2.55 µM; in data set [5] (MTT assay, 48 h drug exposure), 77.1 ± 5.35 µM. In addition, the “Red-green fluorescence ratio (FL2/FL1)” value in the data set on HepG-2 cells [1] was 2.56.

Consider `N.N.[Cl][Pt][Cl]` [Cisplatin, cisplatin], for which the IC50 in [6] was determined as 9.96 ± 0.87 µM; in data set [2] (MTT assay, 48 h drug exposure), 29.2 ± 1.38 µM; in data set [3] (MTT assay, 48 h drug exposure), 14.8 ± 1.35 µM; in data set [7], 35.6 ± 2.55 µM; in data set [4] (MTT assay, 48 h drug exposure), 27.8 ± 2.56 µM; in [5] (MTT assay, 48 h drug exposure) it was 21.6 ± 1.35 µM. Also, the IC50 in [8] is 36.9 ± 2.23 µM. In the data set with HepG-2 cells [1], the “Red-green fluorescence ratio (FL2/FL1)” value was found to be 0.54. Further, the “apoptotic rate (early + late)” value in the data set with HepG-2 cells [9] came out at 28.79%.

On to `O=C(O)C(Cl)Cl` [DCA, Dichloroacetate], for which the IC50 in data set [2] (Homo sapiens, MCF7, 48 h) is more than 100 µM; in data set [3] (Homo sapiens, NCI-H460, 48 h), more than 100 µM; in data set [4] (Homo sapiens, HepG2, 48 h) it was more than 100 µM; in data set [5] (Homo sapiens, BGC803, 48 h) it was more than 100 µM. Besides, the “Red-green fluorescence ratio (FL2/FL1)” value with HepG-2 cells [1] was 4.17.

In the case of `O=C1[O][Pt]2([NH][C@@H]3CCCC[C@H]3[NH]2)[O]C1=O` [Oxaliplatin, oxaliplatin], the IC50 in data set [6] came to 13.5 ± 1.55 µM; in [2] (MTT assay, 48 h drug exposure) it was 41.3 ± 3.43 µM; in data set [3] (MTT assay, 48 h drug exposure), 13.4 ± 1.13 µM; in data set [7], 99.4 ± 5.23 µM; in data set [4] (MTT assay, 48 h drug exposure), 26.5 ± 2.55 µM; in [5] (MTT assay, 48 h drug exposure), 29.1 ± 1.65 µM. The IC50 in data set [8] was determined as 51 ± 4.42 µM. Moreover, the “Red-green fluorescence ratio (FL2/FL1)” value in the data set on HepG-2 cells [1] is given as 0.94. In the data set with HepG-2 cells [9], the “apoptotic rate (early + late)” value is 21.74%.

Take `NC1CCC(N)CC1.[Cl][Pt+2][Cl]` (stereo not shown) [kiteplatin]: the half-life in [10] was 1 h.

Regarding “ct-[Pt(NH3)2(TFA)2(CBCDA)] [ct-[Pt(NH3)2(TFA)2(CBCDA)] (5)]”, the t1/2 in data set [11] is 2.37 h.
